Assay results published in ChEMBL document CHEMBL2401652 (J Med Chem, 2013).
Calls of active or inactive are those of the source. The rule behind the calls is not given here.

What was measured:
PANC-1 [1] = experiment: Induction of apoptosis in human PANC1 cells assessed as PARP cleavage at 25 uM after 24 hrs by Western blot analysis; type: functional, cell-based
Summary of the method: (§1)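 Cells (1.5 × 10^6) treated 24 h at 25 or 50 μM; 50 μg protein per lane on 10% SDS-PAGE, nitrocellulose, 2% TBS-BSA block, primary antibody overnight at 4 °C, HRP secondary, ECL detection; β-actin loading control; untreated controls in parallel.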

T98G [2] = experiment: Downregulation of total Bid expression in human T98G cells at 25 uM after 24 hrs by Western blot analysis; type: functional, cell-based; summary of the method: as §1
PANC-1 [3] = experiment: Induction of apoptosis in human PANC1 cells assessed as procaspase-9 cleavage at 25 uM after 24 hrs by Western blot analysis; type: functional, cell-based
Summary of the method: (§2)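 Cells (1.5 × 10^6) exposed 24 h to compound (25 or 50 μM). 50 μg protein per lane resolved on 10% SDS-PAGE and transferred to nitrocellulose. Membrane blocked in 2% TBS-BSA, then probed with primary antibody overnight at 4 °C and HRP secondary. Detection by ECL, with β-actin as loading control. Untreated control run in parallel.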

T98G [4] = experiment: Induction of apoptosis in human T98G cells assessed as procaspase-9 cleavage at 25 uM after 24 hrs by Western blot analysis; type: functional, cell-based; summary of the method: as §2
[5] = Binding affinity to DNA (unknown origin) at 100 uM after 2 hrs by UV-Vis absorption spectroscopic analysis
Summary of the method: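 DNA (100 μg/mL; stock 1.0 mg/mL in 50 mM Tris-HCl pH 7.5, 50 mM NaCl) with ligand fixed at 100 μM; incubated at 37 °C, then diluted six-fold; absorbance scanned 220–350 nm at 25 °C, 1 cm quartz cell; 260 nm band monitored.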

T98G [6] = experiment: Induction of apoptosis in human T98G cells assessed as procaspase-7 cleavage at 25 uM after 24 hrs by Western blot analysis; type: functional, cell-based; summary of the method: as §2
T98G [7] = experiment: Induction of apoptosis in human T98G cells assessed as induction of DNA damage at 20 uM after 24 hrs by comet assay relative to untreated control; type: functional
Summary of the method: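 T98G cells (1 × 10^5) treated 24 h with 0 or 20 μM. About 20000 cells embedded in 0.5% low-melting agarose and lysed overnight at 4 °C at pH 10. Alkaline electrophoresis (pH 13) for 30 min at 300 mA at 4 °C, then ethidium bromide staining. Tail length (nucleus centre to tail tip) from ≥20 comets, reported as mean ± SD.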

A549 = experiment: Cytotoxicity against human A549 cells assessed as growth inhibition after 24 hrs by MTT assay; type: functional, cell-based
Summary of the method: (§3)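 Log-phase cells (1 × 10^4 per well) treated 24 h with 0–30 μM at 37 °C, 5% CO2, in triplicate; MTT added for final 3 h; vehicle 0.15% ethanol; IC50 from three separate days, mean ± SE.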

K562 = experiment: Cytotoxicity against human K562 cells assessed as growth inhibition after 24 hrs by MTT assay; type: functional, cell-based; summary of the method: as §3
U-373MG ATCC [8] = experiment: Cytotoxicity against human U373MG cells assessed as induction of morphological changes at 30 uM after 12 hrs by phase contrast microscopic analysis; type: functional, cell-based
Summary of the method: (§4)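 U373MG glioma cells exposed to 30 μM for 3 or 12 h; shape and density examined by phase contrast microscopy against untreated cells.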

T98G [9] = experiment: Cytotoxicity against human T98G cells assessed as growth inhibition after 24 hrs by MTT assay; type: functional, cell-based; summary of the method: as §3
PANC-1 [10] = experiment: Downregulation of Bcl-xL expression in human PANC1 cells at 25 uM after 24 hrs by Western blot analysis; type: functional, cell-based; summary of the method: as §1
T98G [11] = experiment: Induction of apoptosis in human T98G cells assessed as PARP cleavage at 25 uM after 24 hrs by Western blot analysis; type: functional, cell-based; summary of the method: as §2
T98G [12] = experiment: Downregulation of Bcl-xL expression in human T98G cells at 25 uM after 24 hrs by Western blot analysis; type: functional, cell-based; summary of the method: as §1
T98G [13] = experiment: Induction of apoptosis in human T98G cells assessed as procaspase-8 cleavage at 25 uM after 24 hrs by Western blot analysis; type: functional, cell-based; summary of the method: as §2
PANC-1 [14] = experiment: Induction of apoptosis in human PANC1 cells assessed as procaspase-7 cleavage at 25 uM after 24 hrs by Western blot analysis; type: functional, cell-based; summary of the method: as §1
PANC-1 [15] = experiment: Downregulation of total Bid expression in human PANC1 cells at 25 uM after 24 hrs by Western blot analysis; type: functional, cell-based; summary of the method: as §1
PANC-1 [16] = experiment: Induction of apoptosis in human PANC1 cells assessed as procaspase-8 cleavage at 25 uM after 24 hrs by Western blot analysis; type: functional, cell-based; summary of the method: as §1
HCT-116 = experiment: Cytotoxicity against human HCT116 cells assessed as growth inhibition after 24 hrs by MTT assay; type: functional, cell-based; summary of the method: as §3
PANC-1 [17] = experiment: Cytotoxicity against human PANC1 cells assessed as growth inhibition after 24 hrs by MTT assay; type: functional, cell-based; summary of the method: as §3
[18] = Binding affinity to DNA (unknown origin) assessed as induction of conformational changes at 300 uM after 2 hrs by CD spectrometric analysis
Summary of the method: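 DNA at 1000 μg/mL in 50 mM Tris-HCl, pH 7.5, incubated with ligand for 2 h at 37 °C, then CD spectra recorded at 25 °C. Conformational change was judged from the 275 nm band (base stacking) and the 245 nm band (B-conformation).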

U-373MG ATCC [19] = experiment: Cytotoxicity against human U373MG cells assessed as induction of morphological changes at 30 uM after 3 hrs by phase contrast microscopic analysis; type: functional, cell-based; summary of the method: as §4
U-373MG ATCC [20] = experiment: Cytotoxicity against human U373MG cells assessed as induction of morphological changes at 30 uM up to 24 hrs by phase contrast microscopic analysis; type: functional, cell-based

With `COc1ccc2c(c1)[nH]c1c3c(c(C)cc12)O[C@](C)(CCC=C(C)C)C=C3` the Activity (PANC-1 [1]) was “inactive”, the Activity (T98G [2]) was “inactive” and the Activity (PANC-1 [3]) was “inactive”. The Activity (T98G [4]) was “inactive”, the Activity [5] was “Active” and the Activity (T98G [6]) was “inactive”. The Activity (T98G [7]) was “inactive”, the “growth inhibition (GI)” value (A549) was “Active” and the “growth inhibition (GI)” value (K562) was “Active”. The Activity (U-373MG ATCC [8]) was “inactive”, the “growth inhibition (GI)” value (T98G [9]) was “Active” and the Activity (PANC-1 [10]) was “inactive”. For the same compound, the Activity (T98G [11]) was “inactive”, the Activity (T98G [12]) was “inactive” and the Activity (T98G [13]) was “inactive”. For the same compound, the Activity (PANC-1 [14]) was “inactive”, the Activity (PANC-1 [15]) was “inactive” and the Activity (PANC-1 [16]) was “inactive”. The “growth inhibition (GI)” value (HCT-116) was “Active” and the “growth inhibition (GI)” value (PANC-1 [17]) was “Active”.

For `CC[n+]1c(-c2ccccc2)c2cc(N)ccc2c2ccc(N)cc21`, the Activity [18] was “Active”.

With `CC(=O)Oc1ccc2c(c1)[nH]c1c3c(c(C)cc12)O[C@](C)(CCC=C(C)C)C=C3` the “growth inhibition (GI)” value (A549) was “Active”, the “growth inhibition (GI)” value (K562) was “Active” and the Activity (U-373MG ATCC [8]) was “Active”. The “growth inhibition (GI)” value (T98G [9]) was “Active”, the Activity (U-373MG ATCC [19]) was “inactive” and the Activity (U-373MG ATCC [20]) was “Active”. For the same compound, the “growth inhibition (GI)” value (HCT-116) was “Active” and the “growth inhibition (GI)” value (PANC-1 [17]) was “Active”.
